Calls of active or inactive are those of the source. The rule behind the calls is not given here.
Legend:
Mus musculus [1] = test: (§1) Nephrotoxicity in Balb/c mouse infected with Trypanosoma cruzi MHOM/Pe/2011/Arequipa DTU 5 trypamastigotes assessed as decrease in urea level in serum at 100 mg/kg, po once daily for 5 consecutive days starting from day 10 post infection measured on day 16 post infection by biochemical analysis relative to control; format: toxicity, organism-based; design: scale not given: the % may be the effect or the level left; settings: in vivo
Mus musculus [2] = test: as §1, with “change” for “decrease”, “127” for “16”; format: toxicity, organism-based; settings: in vivo
Mus musculus [3] = test: as §1, with “day 75” for “day 10”, “day 81” for “day 16”; format: toxicity, organism-based; design: scale not given: the % may be the effect or the level left; settings: in vivo
Mus musculus [4] = test: as §1, with “uric acid” for “urea”; format: toxicity, organism-based; design: scale not given: the % may be the effect or the level left; settings: in vivo
Mus musculus [5] = test: as §1, with “change” for “decrease”, “uric acid” for “urea”, “127” for “16”; format: toxicity, organism-based; settings: in vivo
Mus musculus [6] = test: as §1, with “in uric acid” for “in urea”, “day 75” for “day 10”, “day 81” for “day 16”; format: toxicity, organism-based; design: scale not given: the % may be the effect or the level left; settings: in vivo
Mus musculus [7] = test: as §1, with “as change” for “as decrease”, “in uric acid” for “in urea”, “day 75” for “day 10”, “day 127” for “day 16”; format: toxicity, organism-based; settings: in vivo
Mus musculus [8] = test: as §1, with “Hepatotoxicity” for “Nephrotoxicity”, “ratio of serum AST to GOT” for “urea”, “level” for “level in serum”; format: toxicity, organism-based; design: scale not given: the % may be the effect or the level left; settings: in vivo
Mus musculus [9] = test: as §1, with “Hepatotoxicity” for “Nephrotoxicity”, “ratio of serum AST to GOT” for “urea”, “level” for “level in serum”, “127” for “16”; format: toxicity, organism-based; design: scale not given: the % may be the effect or the level left; settings: in vivo
Mus musculus [10] = test: as §1, with “Hepatotoxicity in” for “Nephrotoxicity in”, “in ratio of serum AST to GOT” for “in urea”, “level” for “level in serum”, “day 75” for “day 10”, “day 81” for “day 16”; format: toxicity, organism-based; design: scale not given: the % may be the effect or the level left; settings: in vivo
Mus musculus [11] = test: as §1, with “Hepatotoxicity in” for “Nephrotoxicity in”, “in ratio of serum AST to GOT” for “in urea”, “level” for “level in serum”, “day 75” for “day 10”, “day 127” for “day 16”; format: toxicity, organism-based; design: scale not given: the % may be the effect or the level left; settings: in vivo
Mus musculus [12] = test: as §1, with “Hepatotoxicity” for “Nephrotoxicity”, “ratio of serum ALT to GPT” for “urea”, “level” for “level in serum”; format: toxicity, organism-based; design: scale not given: the % may be the effect or the level left; settings: in vivo
Mus musculus [13] = test: as §1, with “Hepatotoxicity in” for “Nephrotoxicity in”, “in ratio of serum ALT to GPT” for “in urea”, “level” for “level in serum”, “day 75” for “day 10”, “day 81” for “day 16”; format: toxicity, organism-based; design: scale not given: the % may be the effect or the level left; settings: in vivo
Mus musculus [14] = test: as §1, with “Hepatotoxicity in” for “Nephrotoxicity in”, “in ratio of serum ALT to GPT” for “in urea”, “level” for “level in serum”, “day 75” for “day 10”, “day 127” for “day 16”; format: toxicity, organism-based; design: scale not given: the % may be the effect or the level left; settings: in vivo
Mus musculus [15] = test: as §1, with “Hepatotoxicity” for “Nephrotoxicity”, “total bilirubin” for “urea”, “level” for “level in serum”; format: toxicity, organism-based; design: scale not given: the % may be the effect or the level left; settings: in vivo
Mus musculus [16] = test: as §1, with “Hepatotoxicity in” for “Nephrotoxicity in”, “in total bilirubin” for “in urea”, “level” for “level in serum”, “day 75” for “day 10”, “day 81” for “day 16”; format: toxicity, organism-based; design: scale not given: the % may be the effect or the level left; settings: in vivo
Mus musculus [17] = test: as §1, with “Hepatotoxicity” for “Nephrotoxicity”, “alkaline phosphatase” for “urea”, “level” for “level in serum”; format: toxicity, organism-based; design: scale not given: the % may be the effect or the level left; settings: in vivo
Trypanosoma cruzi [18] = test: Antitrypanosomal activity against Trypanosoma cruzi MHOM/Pe/2011/Arequipa DTU 5 epimastigotes assessed as effect on parasite glycolytic pathway by measuring increase in succinate excretion at IC25 after 72 hrs by 1H NMR method relative to control; format: functional
In short: (§2)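 Arequipa epimastigotes exposed at IC25 for 72 h alongside an untreated control. Excreted catabolites were analysed by 1H NMR, and each peak is reported as % variation versus the control. Three separate determinations.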

Trypanosoma cruzi [19] = test: Antitrypanosomal activity against Trypanosoma cruzi MHOM/Pe/2011/Arequipa DTU 5 epimastigotes assessed as effect on parasite glycolytic pathway by measuring acetate excretion at IC25 after 72 hrs by 1H NMR method; format: functional, organism-based; in short: as §2
Trypanosoma cruzi [20] = test: Antitrypanosomal activity against Trypanosoma cruzi MHOM/Pe/2011/Arequipa DTU 5 epimastigotes assessed as effect on parasite glycolytic pathway by measuring L-alanine excretion at IC25 after 72 hrs by 1H NMR method; format: functional, organism-based; in short: as §2
Trypanosoma cruzi [21] = test: Antitrypanosomal activity against Trypanosoma cruzi MHOM/Pe/2011/Arequipa DTU 5 epimastigotes assessed as effect on parasite glycolytic pathway by measuring D-lactate excretion at IC25 after 72 hrs by 1H NMR method; format: functional, organism-based; in short: as §2
Trypanosoma cruzi [22] = test: Antitrypanosomal activity against Trypanosoma cruzi MHOM/Pe/2011/Arequipa DTU 5 epimastigotes assessed as effect on parasite glycolytic pathway by measuring ethanol excretion at IC25 after 72 hrs by 1H NMR method; format: functional, organism-based; in short: as §2
Trypanosoma cruzi [23] = test: (§3) Antitrypanosomal activity against Trypanosoma cruzi MHOM/Pe/2011/Arequipa DTU 5 trypamastigotes infected in Balb/c mouse assessed as parasitaemia reactivation at 100 mg/kg, po pretreated once daily for 5 consecutive days starting from day 75 post infection followed by cyclophosphamide-induced immunosuppression on day 100 post infection every 4 days for a maximum of 3 doses measured up to 1 week post immunosuppression by Neubauer chamber method; format: functional
Mus musculus [24] = test: Toxicity in Balb/c mouse assessed as reduction in body mass at 20 mg/kg, po once daily for 5 consecutive days starting from day 75 post infection relative to control; format: organism-based; design: scale not given: the % may be the effect or the level left; settings: in vivo
Mus musculus [25] = test: as §1, with “20” for “100”, “75” for “10”, “81” for “16”; format: toxicity, organism-based; design: scale not given: the % may be the effect or the level left; settings: in vivo
Mus musculus [26] = test: as §1, with “Hepatotoxicity” for “Nephrotoxicity”, “increase” for “decrease”, “ratio of serum AST to GOT” for “urea”, “level” for “level in serum”, “20” for “100”; format: toxicity, organism-based; settings: in vivo
Mus musculus [27] = test: as §1, with “Hepatotoxicity” for “Nephrotoxicity”, “increase” for “decrease”, “total bilirubin” for “urea”, “level” for “level in serum”, “20” for “100”; format: toxicity, organism-based; settings: in vivo
Mus musculus [28] = test: (§4) Hepatotoxicity in Balb/c mouse infected with Trypanosoma cruzi MHOM/Pe/2011/Arequipa DTU 5 trypamastigotes assessed as increase in total bilirubin level at 20 mg/kg, po once daily for 5 consecutive days starting from day 75 post infection measured on day 81 post infection by biochemical analysis relative to control; format: toxicity, organism-based; settings: in vivo
Mus musculus [29] = test: as §4, with “alkaline phosphatase” for “total bilirubin”, “10” for “75”, “16” for “81”; format: toxicity, organism-based; settings: in vivo
Trypanosoma cruzi [30] = test: as §3, with “assessed as reduction in parasitaemia reactivation” for “assessed as parasitaemia reactivation”; format: functional, organism-based
Mus musculus [31] = test: as §1, with “Cardiotoxicity” for “Nephrotoxicity”, “change” for “decrease”, “ratio of creatine kinase” for “urea level”, “muscle to brain” for “serum”; format: toxicity, organism-based; settings: in vivo
Mus musculus [32] = test: as §1, with “Cardiotoxicity” for “Nephrotoxicity”, “change” for “decrease in urea level”, “serum LDH level” for “serum”; format: toxicity, organism-based; settings: in vivo

Row | SMILES | Activity (Mus musculus [1]) | Activity (Mus musculus [2]) [%] | Activity (Mus musculus [3]) | Activity (Mus musculus [4]) | Activity (Mus musculus [5]) [%] | Activity (Mus musculus [6]) | Activity (Mus musculus [7]) [%] | Activity (Mus musculus [8]) | Activity (Mus musculus [9]) | Activity (Mus musculus [10]) | Activity (Mus musculus [11]) | Activity (Mus musculus [12]) | Activity (Mus musculus [13]) | Activity (Mus musculus [14]) | Activity (Mus musculus [15]) | Activity (Mus musculus [16]) | Activity (Mus musculus [17]) | Activity (Trypanosoma cruzi [18]) [%] | Activity (Trypanosoma cruzi [19]) | Activity (Trypanosoma cruzi [20]) | also measured
1 | COc1ccc(C(=O)CCN2CCN(c3ccc(Cl)cc3)CC2)cc1 | <= 30% | < 10 | <= 30% | <= 30% | < 10 | <= 30% | < 10 | <= 20% | <= 10% | <= 20% | <= 20% | <= 20% | <= 30% | <= 10% | <= 10% | <= 20% | <= 10% | 200 | inactive | inactive | Activity (Trypanosoma cruzi [21]): inactive; Activity (Trypanosoma cruzi [22]): inactive; Activity (Trypanosoma cruzi [23]): 20%
2 | O=C(Cn1ccnc1[N+](=O)[O-])NCc1ccccc1 [BENZNIDAZOLE] |  |  |  |  |  |  |  |  |  |  |  |  |  |  |  |  |  |  |  |  | Activity (Mus musculus [24]): > 10%; Activity (Mus musculus [25]): <= 30%; Activity (Mus musculus [26]): > 40%; Activity (Mus musculus [27]): <= 20%; Activity (Mus musculus [28]): <= 30%; Activity (Mus musculus [29]): <= 20%
3 | COc1ccc(C(=O)CCN2CCN(c3ccc(F)cc3)CC2)cc1 |  |  |  |  |  |  | < 10 | <= 30% | <= 10% | <= 10% | <= 20% | <= 30% | <= 30% | <= 10% | <= 10% | <= 10% | <= 20% |  |  |  | Activity (Trypanosoma cruzi [30]): Active; Activity (Mus musculus [31]): < 10%; Activity (Mus musculus [32]): < 10%
4 | COc1ccc(C(=O)CCN2CCN(c3ccc([N+](=O)[O-])cc3)CC2)cc1 | <= 20% | < 10 | <= 10% | <= 20% | < 10 | <= 30% |  |  |  |  |  |  |  |  |  |  |  | >20 | inactive | inactive | Activity (Trypanosoma cruzi [30]): Active; Activity (Mus musculus [31]): < 10%; Activity (Mus musculus [32]): < 10%; Activity (Trypanosoma cruzi [21]): inactive; Activity (Trypanosoma cruzi [22]): inactive
